Source: PubChem
Kir21 inh – Kir2.1 (mouse) channel inhibition; P35561; HEK293-Kir2.1, FluxOR thallium flux fluorescence; stronger effect = lower value; B-score at 10 µM; 310,000 tested, 0.85% active;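 active means fluorescence ratio B-score at or below minus 3 SD of library scores, with starting-brightness B-score within 2 SD, cut at about -4.2 in these data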;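 further: channel flux triggered by added potassium and thallium sulfate stimulus; B-score of peak minus minimum fluorescence over baseline after thallium stimulus; more negative B-score means stronger Kir2.1 block with less thallium influx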
Target sequence (P35561 whole entry, looked up): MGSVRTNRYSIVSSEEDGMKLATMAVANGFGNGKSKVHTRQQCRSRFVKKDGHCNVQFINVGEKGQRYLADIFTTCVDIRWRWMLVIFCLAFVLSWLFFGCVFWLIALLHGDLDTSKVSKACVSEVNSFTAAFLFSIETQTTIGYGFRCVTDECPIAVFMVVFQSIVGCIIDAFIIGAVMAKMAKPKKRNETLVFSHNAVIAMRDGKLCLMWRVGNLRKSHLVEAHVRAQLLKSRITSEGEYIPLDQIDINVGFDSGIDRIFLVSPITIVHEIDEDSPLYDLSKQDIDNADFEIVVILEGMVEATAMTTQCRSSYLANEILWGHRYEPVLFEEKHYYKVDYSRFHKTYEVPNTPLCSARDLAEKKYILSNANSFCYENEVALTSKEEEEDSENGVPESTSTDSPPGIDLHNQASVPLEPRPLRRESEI
KCNQ1 block – inhibitors of human KCNQ1 potassium channel; 310,000 tested, 1.3% active; B-score at 10 µM; CHO-K1 KCNQ1, FluxOR thallium flux fluorescence; stronger effect = higher value; P51787;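 active means compounds whose thallium flux B-score, printed positive for inhibition, exceeds three library SD while starting fluorescence stays within three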;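 further: channel opened by potassium depolarization with thallium stimulus after 20 min compound exposure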
KCNQ1 act – human KCNQ1 channel potentiation or activation; P51787; CHO-K1 KCNQ1, thallium flux FluxOR fluorescence; stronger effect = higher value; B-score at 10 µM; 310,000 tested, 0.35% active; AID 2648;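 active means fluorescence ratio B-score, a plate-corrected score, at least three library SD, with initial intensity B-score within 5 SD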
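System: Stable KCNQ1 CHO-K1 line | Incubation: 90 min dye loading and 20 min compound exposure, both at room temperature | Measure: Ratio B score | Medium: Assay buffer for compound exposure, DMSO matched across wells | Compound dosing: Single-concentration screen | Probe or stimulus: K+/Tl+ depolarizing stimulus | Measured by: Kinetic FluxOR fluorescence, 10 s baseline plus 110 s post-stimulus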
KCNK3 block – human KCNK3 channel inhibition, primary screen. O14649. CHO-KCNK3 thallium flux, FluxOR fluorescence; stronger effect = lower value. B-score at 10 µM. 340,000 tested, 0.84% active. AID 602410;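 active means B-score under library mean minus 4 SD, starting fluorescence ratio at most library mean plus 5 SD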;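 further: more negative B-score means stronger inhibition of thallium flux through KCNK3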
KCNK9 inh – blocks the human KCNK9 two-pore domain potassium channel. AID 488922. 310,000 tested, 1.2% active. B-score at 10 µM. HEK293 KCNK9, FluxOR thallium flux fluorescence; stronger effect = lower value;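 active means ratio B-score over 3 SD below the library mean, with starting fluorescence within 5 SD of its mean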;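 further: negative B-score means less thallium flux so channel inhibition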
hERG protect – compounds protecting human hERG from proarrhythmic drug block; activation (rescue from dofetilide block), less the hit threshold, % at 10 µM; CHO-hERG, FluxOR thallium flux, dofetilide IC70 present; AID 1511; 310,000 tested, 0.51% active; Q12809;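 active means activation above the mean of controls blocked by dofetilide plus 5 SD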;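 further: thallium influx through hERG after potassium depolarization seen as dye fluorescence rise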
KCNK9 block conf – human KCNK9 inhibitor confirmation | shares compounds with KCNK9 inh | HEK293 KCNK9 cells, FluxOR thallium flux fluorescence | inhibition, % at 10 µM | 4,900 tested, 43% active;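 active means thallium signal inhibited by more than 5 SD of the compound-free buffer control wells, on both duplicate plates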
Kir21 sel – selectivity of KCNK9 modulators against mouse Kir2.1; shares compounds with KCNK9 inh; Kir2.1 cells, FluxOR thallium flux fluorescence; inhibition, % at 10 µM; 4,900 tested, 4% active;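 active means thallium signal drop more than 5 SD beyond the mean of the no-compound control wells, seen in both duplicate plates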;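 further: signal is fluorescence rise after thallium addition divided by baseline fluorescence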
HEK293 Tl ctr – non-induced cell nonspecific activity of KCNK9 modulators. shares compounds with KCNK9 inh. non-induced KCNK9-HEK293, FluxOR thallium flux. inhibition, % at 10 µM. 4,900 tested, 40% active;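 active means thallium signal drop beyond 5 SD of the untreated control mean, on both duplicate plates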
A number is an active result; - = inactive; . = no result shown. Sampled rows, rich in hits. Any-hit rate of the full collection: about 3.7%.

SMILES | Kir21 inh | KCNQ1 block | KCNQ1 act | KCNK3 block | KCNK9 inh | hERG protect | KCNK9 block conf | Kir21 sel | HEK293 Tl ctr
Cc1ccc(C)c(C(=O)COC(=O)CNS(=O)(=O)c2ccccc2)c1 | - | - | - | - | - | - | . | . | .
CCn1cnc2c1c(=O)n(CC(=O)N1CCc3ccccc31)c(=O)n2Cc1ccccc1 | - | - | - | - | - | - | . | . | .
COc1ccc(Cl)cc1NC(=O)CN(C)C(=O)Cc1ccsc1 | - | - | - | - | - | - | . | . | .
COc1ccc(S(=O)(=O)N2CCN(c3ccc(C)cc3C)CC2)cc1OC | - | - | - | - | - | - | . | . | .
Cc1cc(C)c(CN2CCCC(CNC(=O)c3ccc(F)cc3)C2)c(-n2cccn2)c1 (stereo not drawn) | - | - | - | - | - | - | . | . | .
Cc1cc(N/N=C/c2ccc(Cl)cc2Cl)nc(NCc2ccccc2)n1 | - | - | - | - | - | - | - | - | -
O=C(CCCOc1ccc(Br)cc1)Nc1nnc(C2CC2)s1 | . | . | . | - | . | . | . | . | .
O=C(Nc1cc(Sc2nc3ccccc3s2)cc([N+](=O)[O-])c1)c1ccccc1F | - | - | - | - | -9 | - | 32% | - | 30%
O=c1c2ccccc2sc2ccc(NCCCN3CCOCC3)cc12 | - | - | - | - | - | - | . | . | .
C=CCc1ccc(OCCOc2cccc3ccc(C)nc23)c(OC)c1 | - | - | - | - | - | - | - | - | -
O=C1C2=C(Nc3ccccc3SC2c2ccco2)c2ccccc21 (stereo not drawn) | - | 13 | - | - | -18 | - | 65% | - | 30%
Cc1cc(-c2nnc(CSc3nnc(NC(=O)c4ccc(C(C)(C)C)cc4)s3)o2)ccc1[N+](=O)[O-] | - | - | - | - | - | - | . | . | .
CCOC(=O)CNC(=O)Cn1cnc2c(cnn2-c2ccc(C)cc2)c1=O | - | - | - | - | - | - | . | . | .
Cc1ccc(NC(=O)CN2CCc3cc4c(cc3C2C)OCCCO4)cc1C (stereo not drawn) | - | - | - | - | - | - | - | - | 31%
C=CCNc1nc(Nc2ccc([N+](=O)[O-])cc2)nc(OC)n1 | - | - | - | - | - | - | . | . | .
Cc1cccc(NS(=O)(=O)c2ccc(C)c(C(=O)NCc3ccccn3)c2)c1 | . | . | . | - | . | . | . | . | .
CCOc1ccc(C2=C(C=C(C#N)C#N)C(c3ccccc3)c3ccccc3O2)cc1 (stereo not drawn) | - | - | - | - | -11 | - | 50% | - | 24%
C=CCn1c(=NC(=O)CN2C(=O)CCC2=O)sc2cccc(OC)c21 | - | - | - | - | - | - | . | . | .
CCCCOC(=O)Nc1nnc(SCCOc2ccc(C)cc2)s1 | - | - | - | - | - | - | - | - | -
O=C(N/N=C/c1cn(-c2ccccc2)nc1-c1ccc(F)cc1)c1ccc2c(c1)OCO2 | - | - | - | - | -10 | - | 55% | - | -
O=[N+]([O-])c1cc(Cl)ccc1N1CCN(c2ccccc2O)CC1 | - | - | - | - | -8.5 | - | - | - | 25%
N#C/C(=C/c1ccc(N2CCOCC2)o1)c1nc2ccccc2[nH]1 | . | . | . | - | . | . | . | . | .
O=C(N/N=C/c1ccc([N+](=O)[O-])cc1)c1cccc(N2CCCC2=O)c1 | - | - | - | - | - | - | . | . | .
CC(=O)Nc1c(O)c2cccc3c2n(c1=O)CCC3 | - | - | - | - | - | - | . | . | .
CCOc1ccccc1N1CCN(Cc2ccco2)CC1 | - | - | - | - | - | - | . | . | .
SMILES | Kir21 inh | KCNQ1 block | KCNQ1 act | KCNK3 block | KCNK9 inh | hERG protect | KCNK9 block conf | Kir21 sel | HEK293 Tl ctr
CCOC(=O)COc1ccc(/C=C2/SC(=Nc3ccccc3)N(Cc3cccnc3)C2=O)cc1OC | - | - | - | - | - | - | - | - | -
O=C(CCc1nc(-c2ccc(Cl)cc2)no1)NC1CCCCC1 | - | - | - | - | - | - | . | . | .
CN(C)c1ccc(NC(=O)CN2CCc3ccccc3C2)cc1 | - | - | - | - | - | - | . | . | .
O=S1(=O)CCN(Cc2ccccc2C(F)(F)F)CC1 | - | - | - | - | - | - | . | . | .
CCOCCCN1C(=O)C(=O)N(CC(=O)N2c3ccccc3NC(=O)CC2C)C1=O (stereo not drawn) | . | . | . | - | . | . | . | . | .
CCCN(CCC)S(=O)(=O)c1ccc(C(=O)N2CCCc3ccccc32)cc1 | - | - | - | - | - | - | - | - | -
CCN(CC)S(=O)(=O)c1ccc(N2CCOCC2)c(NC(=O)CC23CC4CC(CC(Br)(C4)C2)C3)c1 | - | - | - | - | - | - | - | - | -
COc1ccccc1N1CCN(Cc2cc3c(cc2Br)OCCO3)CC1 | - | - | - | - | - | - | - | - | -
CCOC(=O)c1sc(NC(=O)CSc2nc3cccnc3n2C)nc1C | - | - | - | - | - | - | . | . | .
COc1ccccc1OCC(=O)NCCSCc1ccc(Cl)cc1 | -4.7 | - | - | - | - | - | - | - | -
O=C(CCSc1ccc(Cl)c(Cl)c1)NC12CC3CC(CC(C3)C1)C2 | - | - | - | - | - | - | - | - | -
COc1ccc(C)cc1NC(=O)CC(O)(C(F)(F)F)C(F)(F)F | - | - | - | - | -9.61 | - | - | - | -
CCc1ccccc1NC(=O)/C(C#N)=C/c1ccc(Sc2ccccc2)o1 | - | - | - | - | -14 | - | 53% | - | 51%
Cc1cc(C)nc(N/N=C/c2ccccc2OCc2ccc([N+](=O)[O-])cc2)n1 | - | - | - | - | -15 | - | 51% | - | 28%
CC(C)C(NS(=O)(=O)c1cccc(C(F)(F)F)c1)C(=O)NCc1cccs1 (stereo not drawn) | . | . | . | - | . | . | . | . | .
CC(C)CCN(C(=O)CNC(=O)c1ccco1)C(C(=O)NC1CCCCC1)c1cccnc1 (stereo not drawn) | - | - | - | - | - | - | . | . | .
CN(CC1CCN(CCc2cccc(C(F)(F)F)c2)CC1)C(=O)c1ccc(F)cc1 | - | - | - | - | - | - | - | - | -
O=C(O)Cn1c(=O)c2c3c(sc2n(Cc2ccccc2F)c1=O)CCCC3 | - | - | - | - | - | - | . | . | .
CC(=O)c1c(C)nn(CC(=O)NC2CCCN(Cc3ccc(CC(C)C)cc3)C2)c1C (stereo not drawn) | - | - | - | - | - | - | . | . | .
O=C(CCS(=O)(=O)Cc1ccccc1)N1CCc2ccccc2C1 | - | - | - | - | - | - | - | - | -
Cc1cccc(NC(=S)N/N=C(\c2ccccc2)C(C)C)c1 | - | - | - | - | - | - | - | - | -
CC(=O)C1=NN(c2ccccc2)C(c2ccc3c(c2)OCO3)N1c1ccc(N2CCOCC2)cc1 (stereo not drawn) | - | - | - | - | - | - | . | . | .
